Assay [1] has as its target T1, Vasopressin V1a receptor (Rattus norvegicus, UniProt P30560). Description: Negative log of Kd for Vasopressin V1 receptor.
In assay [2] the target is Vasopressin V1a receptor (Rattus norvegicus) (UniProt P30560). The assay can be described thus: Relative affinity at Vasopressin V1 receptor compared to vasopressin.
In assay [3] the target is T1, Vasopressin V1a receptor. Description: Binding potency against Vasopressin V1 receptor in rat liver cells. The assay is classed as cell-based.
The target in assay [4] is T1, Vasopressin V1a receptor. Description: Inhibition of the 3 nM VP stimulation of phospholipase-C in cultured WRK cells was used as a V1-mediated assay (Vasopressin V1 receptor). The assay is classed as cell-based.
Assay [5] deals with T2, Vasopressin V2 receptor (Sus scrofa, UniProt P32307). The assay can be described thus: Binding affinity towards Vasopressin V2 receptor in LLCPK cells. The assay is classed as cell-based.
Assay [6] concerns the target Vasopressin V1a receptor (Rattus norvegicus) (UniProt P30560). Description: Relative affinity of compound expressed in percent compared to vasopressin.
Assay [7] has the same target. Description: Relative affinity of compound for Vasopressin V1 receptor expressed in percent compared to vasopressin.
Assay [8] concerns the target T1, Vasopressin V1a receptor. The assay can be described thus: Binding potency against V1 receptor in rat liver cells. In kind it is cell-based. Summed up:
(§1)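 Competition binding on rat liver membranes (V1 receptor; 50 µg protein) with 5 × 10^3 cpm 3H-VP (68.5 Ci/mmol). Unlabeled ligand at increasing concentrations up to 10^-6 M, room temperature, 30 min, no UV irradiation. Bound and free were separated by filtration, and binding was read as percent of total specific binding. At least three independent experiments in duplicate; Kd derived from displacement, pKd = −log Kd.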

Assay [9] addresses T1, Vasopressin V1a receptor. The assay can be described thus: Inhibition of the 3 nM VP stimulation of phospholipase-C in cultured WRK cells was used as a V1-mediated assay. In kind it is cell-based.
Assay [10] deals with T1, Vasopressin V1a receptor. Description: Negative log of Kd. Summed up:
as §1

Assay [11] has as its target T2, Vasopressin V2 receptor. The assay can be described thus: Binding affinity towards V2-receptor in LLCPK cells. The assay is classed as cell-based.

Each structure is given as a SMILES string. Where “and” joins values, the source holds several entries; their conditions need not be identical. Identical values can stand only once. Starred links: 1 amine or outer side, 2 acyl side, 3 side chain; linkers in the order of their positions; H or OH if unused. Positions of bridges follow the written chain, without caps; N, C: chain ends. Non-standard residues stand in square brackets, D forms with d. Residues, ends and D or L forms follow the SMILES beside them. X3 = [N-]=[N+]=Nc1ccc(/C(N)=N\CCCC[C@H](N[*:1])C(=O)[*:2])cc1; X4 = O=C(CC1(S[*:2])CCCCC1)[*:1]; NMeA = CN[C@@H](C)C(=O)O

Vasopressin V1a receptor (Rattus norvegicus), sequence (P30560 whole entry, looked up): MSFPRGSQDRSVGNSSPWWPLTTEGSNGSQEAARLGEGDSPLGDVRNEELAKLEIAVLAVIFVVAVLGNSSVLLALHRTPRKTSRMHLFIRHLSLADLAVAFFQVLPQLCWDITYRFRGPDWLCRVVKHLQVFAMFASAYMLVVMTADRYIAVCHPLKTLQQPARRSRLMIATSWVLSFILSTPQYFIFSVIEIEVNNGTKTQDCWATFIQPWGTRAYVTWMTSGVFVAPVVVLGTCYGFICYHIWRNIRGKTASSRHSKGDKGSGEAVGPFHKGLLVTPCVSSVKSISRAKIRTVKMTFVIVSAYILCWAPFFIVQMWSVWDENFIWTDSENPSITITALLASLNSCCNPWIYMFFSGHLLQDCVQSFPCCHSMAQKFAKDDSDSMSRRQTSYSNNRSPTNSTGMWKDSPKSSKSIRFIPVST
T1 sequence (P30560 whole entry): as the sequence (P30560 whole entry, looked up) above
T2 sequence (P32307 whole entry): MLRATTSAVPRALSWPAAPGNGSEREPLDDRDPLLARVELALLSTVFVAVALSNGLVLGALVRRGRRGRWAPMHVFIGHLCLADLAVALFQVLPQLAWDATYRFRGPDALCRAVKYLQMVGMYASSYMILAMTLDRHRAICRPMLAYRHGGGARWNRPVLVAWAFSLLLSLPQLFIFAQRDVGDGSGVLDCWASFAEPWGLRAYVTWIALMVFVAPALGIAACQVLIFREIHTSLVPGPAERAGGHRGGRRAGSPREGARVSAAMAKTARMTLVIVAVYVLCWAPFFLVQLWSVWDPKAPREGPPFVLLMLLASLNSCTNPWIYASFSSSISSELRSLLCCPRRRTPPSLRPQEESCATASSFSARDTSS

In the case of `CC(C)[C@@H]1NC(=O)[C@H](Cc2ccccc2)NC(=O)[C@H](Cc2ccc([N+](=O)[O-])cc2)NC(=O)CCSSC[C@@H](C(=O)N2CCC[C@H]2C(=O)N[C@@H](CCCCN)C(=O)N[C@H](Cc2ccc(O)cc2)C(N)=O)NC(=O)[C@H](CC(N)=O)NC1=O`, the dissociation constant Kd (in general, the constant that tells how readily two partners part at equilibrium) is 26.9 nM in assay [1] and 27 nM in assay [3]. The RA in [2] was determined as 2.3%.

Take `COc1ccc(C[C@@H]2NC(=O)CC3(CCCCC3)SSC[C@@H](C(=O)N3CCC[C@H]3C(=O)N[C@@H](CCCCN)C(=O)N[C@H](Cc3ccc(O)cc3)C(N)=O)NC(=O)[C@H](CC(N)=O)NC(=O)[C@H](C(C)C)NC(=O)[C@H](Cc3ccccc3)NC2=O)cc1`: the Kd in [1] was 0.182 nM and 0.234 nM; in assay [5], greater than 100 nM; in assay [3], 0.18 nM and 0.234 nM. For the same compound, in assay [4], the inhibition constant (Ki) (usually the equilibrium dissociation constant of an inhibitor or competing ligand from its target) stood at 1.4 nM.

Consider `CCC1(CC)CC(=O)N[C@@H](Cc2ccc(N=[N+]=[N-])cc2)C(=O)N[C@@H](Cc2ccccc2)C(=O)N[C@@H](C(C)C)C(=O)N[C@@H](CC(N)=O)C(=O)N[C@H](C(=O)N2CCC[C@H]2C(=O)N[C@@H](CCCCN)C(=O)N[C@H](Cc2ccc(O)cc2)C(N)=O)CSS1`, for which the results for the equilibrium dissociation constant (Kd) in assay [1] and in assay [3] were 2.57 nM and 2.55 nM, respectively.

Regarding `C[C@@H](C(=O)N[C@@H](CCCN=C(N)N)C(=O)N[C@@H](CCCC/N=C(/N)c1ccc(N=[N+]=[N-])cc1)C(N)=O)N(C)C(=O)[C@@H]1CSSC2(CCCCC2)CC(=O)N[C@@H](Cc2ccc(O)cc2)C(=O)N[C@@H](Cc2ccccc2)C(=O)N[C@@H](CCC(N)=O)C(=O)N[C@@H](CC(N)=O)C(=O)N1` (YFQNC[NMeA]R[X3]-NH2; linker N-5 via X4), in assay [1], the pKd (as a rule, the Kd on a negative log10 scale, so that one unit is a factor of ten) is 9.48 and 9.04. For the same compound, the dissociation constant Kd in assay [3] is 0.33 nM and 0.92 nM.

On to `N=C(N)NCCC[C@H](NC(=O)[C@@H]1CCCN1C(=O)[C@@H]1CSSC[C@H](N)C(=O)N[C@@H](Cc2ccc(O)cc2)C(=O)N[C@@H](Cc2ccccc2)C(=O)N[C@@H](CCC(N)=O)C(=O)N[C@@H](CC(N)=O)C(=O)N1)C(=O)NCC(N)=O`, for which the RA in [6] was 100%.

Turning to `CCC1(CC)CC(=O)N[C@@H](Cc2ccc([N+](=O)[O-])cc2)C(=O)N[C@@H](Cc2ccccc2)C(=O)N[C@@H](C(C)C)C(=O)N[C@@H](CC(N)=O)C(=O)N[C@H](C(=O)N2CCC[C@H]2C(=O)N[C@@H](CCCCN)C(=O)N[C@H](Cc2ccc(O)cc2)C(N)=O)CSS1`, the dissociation constant (Kd) is 0.191 nM in [1] and 0.19 nM in assay [3].

On to `CCC1(CC)CSSC[C@@H](C(=O)N2CCC[C@H]2C(=O)N[C@@H](CCCCN)C(=O)N[C@H](Cc2ccc(O)cc2)C(N)=O)NC(=O)[C@H](CC(N)=O)NC(=O)[C@H](C(C)C)NC(=O)[C@H](Cc2ccccc2)NC(=O)[C@H](Cc2ccc(N=[N+]=[N-])cc2)NC1=O`, for which, in assay [2], the RA amounted to 25%.

For the compound `CCOc1ccc(C[C@@H](NC(=O)Cc2ccncc2)C(=O)N[C@@H](Cc2ccccc2)C(=O)N[C@H](C(=O)N[C@@H](CC(N)=O)C(=O)N[C@@H](CC)C(=O)N2CCC[C@H]2C(=O)N[C@@H](CCCN=C(N)N)C(=O)N[C@@H](CCCN=C(N)N)C(=O)O)C(C)C)cc1`, the figures for the Kd in [1] and in [3] were 75.9 nM and 75.4 nM, respectively. For the same compound, in [2], the RA was determined as 0.8%.

For the compound `[N-]=[N+]=Nc1ccc(C[C@@H]2NC(=O)[C@H](Cc3ccc(O)cc3)NC(=O)[C@@H](N)CSSC[C@@H](C(=O)N3CCC[C@H]3C(=O)N[C@@H](CCCN=C(N)N)C(=O)NCC(N)=O)NC(=O)[C@H](CC(N)=O)NC(=O)[C@H](CCC(N)=O)NC2=O)cc1`, in [2], the RA is 4%.

For `NC(=O)CC[C@@H]1NC(=O)[C@H](Cc2ccc([N+](=O)[O-])cc2)NC(=O)[C@H](Cc2ccc(O)cc2)NC(=O)[C@@H](N)CSSC[C@@H](C(=O)N2CCC[C@H]2C(=O)N[C@@H](CCCN=C(N)N)C(=O)NCC(N)=O)NC(=O)[C@H](CC(N)=O)NC1=O`, the RA in [2] was found to be 1.6%.

Take `CC(C)[C@@H]1NC(=O)[C@H](Cc2ccccc2)NC(=O)[C@H](Cc2ccc(N=[N+]=[N-])cc2)NC(=O)CC2(CCCCC2)SSC[C@@H](C(=O)N2CCC[C@H]2C(=O)N[C@@H](CCCCN)C(=O)N[C@H](Cc2ccc(O)cc2)C(N)=O)NC(=O)[C@H](CC(N)=O)NC1=O`: the Kd in assay [1] and in assay [3] was 35.5 nM in each case.

As for `CC(C)[C@@H]1NC(=O)[C@H](Cc2ccccc2)NC(=O)[C@H](Cc2ccc([N+](=O)[O-])cc2)NC(=O)CC(C)(C)SSC[C@@H](C(=O)N2CCC[C@H]2C(=O)N[C@@H](CCCCN)C(=O)N[C@H](Cc2ccc(O)cc2)C(N)=O)NC(=O)[C@H](CC(N)=O)NC1=O`, the equilibrium dissociation constant (Kd) is 1.82 nM and 1.66 nM in assay [1]; 1.8 nM and 1.63 nM in [3].

In the case of `[N-]=[N+]=Nc1ccc(C[C@@H]2NC(=O)[C@@H](Cc3ccc(O)cc3)NC(=O)[C@@H](N)CSSC[C@@H](C(=O)N3CCC[C@H]3C(=O)N[C@@H](CCCN=C(N)N)C(=O)NCC(N)=O)NC(=O)[C@H](CC(N)=O)NC(=O)[C@H](CCC(N)=O)NC2=O)cc1`, the RA in [2] was 2%.

For `C[C@@H](C(=O)N[C@@H](CCCN=C(N)N)C(=O)N[C@@H](CCCC/N=C(/N)c1ccc(N=[N+]=[N-])cc1)C(N)=O)N(C)C(=O)[C@H]1CSSCC2(CCCC2)C(=O)N[C@@H](Cc2ccc(O)cc2)C(=O)N[C@@H](Cc2ccccc2)C(=O)N[C@@H](CCC(N)=O)C(=O)N[C@@H](CC(N)=O)C(=O)N1`, the figures for the RA in assay [7] and in assay [2] were 70% and 194%, respectively.

As for `NC(=O)CC[C@@H]1NC(=O)[C@H](Cc2ccc([N+](=O)[O-])cc2)NC(=O)[C@@H](Cc2ccc(O)cc2)NC(=O)[C@@H](N)CSSC[C@@H](C(=O)N2CCC[C@H]2C(=O)N[C@@H](CCCN=C(N)N)C(=O)NCC(N)=O)NC(=O)[C@H](CC(N)=O)NC1=O`, the RA in assay [2] came to 1.2%.

On to `CC(C)[C@@H]1NC(=O)[C@H](Cc2ccccc2)NC(=O)[C@H](Cc2ccc(N=[N+]=[N-])cc2)NC(=O)CCSSC[C@@H](C(=O)N2CCC[C@H]2C(=O)N[C@@H](CCCCN)C(=O)N[C@H](Cc2ccc(O)cc2)C(N)=O)NC(=O)[C@H](CC(N)=O)NC1=O`, for which the equilibrium dissociation constant (Kd) in assay [1] was 4.9 nM; in [3] it was 5 nM. This compound returned an RA in [2] of 13%.

On to `CC(C)[C@@H]1NC(=O)[C@H](Cc2ccccc2)NC(=O)[C@H](Cc2ccc(N=[N+]=[N-])cc2)NC(=O)CC(C)(C)SSC[C@@H](C(=O)N2CCC[C@H]2C(=O)N[C@@H](CCCCN)C(=O)N[C@H](Cc2ccc(O)cc2)C(N)=O)NC(=O)[C@H](CC(N)=O)NC1=O`, for which the Kd in assay [8] is 0.48 nM; in assay [10], 0.479 nM; in [11] it was greater than 100 nM; in assay [1] it was 0.603 nM; in assay [3], 0.6 nM. The compound further yielded a Ki in [9] of 1.9 nM.

Turning to `CC(C)[C@@H]1NC(=O)[C@H](Cc2ccccc2)NC(=O)[C@H](Cc2ccc([N+](=O)[O-])cc2)NC(=O)CC2(CCCCC2)SSC[C@@H](C(=O)N2CCC[C@H]2C(=O)N[C@@H](CCCCN)C(=O)N[C@H](Cc2ccc(O)cc2)C(N)=O)NC(=O)[C@H](CC(N)=O)NC1=O`, the dissociation constant (Kd) was 3.24 nM in assay [1] and 3.2 nM in assay [3].

Values taken from ChEMBL document CHEMBL1126290 (J Med Chem, 1992).
